Assay results from different studies.
Compare with care: the assays were run in different laboratories.
Target: Cyclin-dependent kinase 5 (CDK5, Homo sapiens, UniProt Q00535)

SMILES	test	conditions	remaining binding
Cc1cnn2ncc(-c3ccnc(N(C)C)n3)c2c1	binding	1 µM	100%
Cc1cc(NC(=O)c2cccc(S(F)(F)(F)(F)F)c2)cc(-n2ccn3nc(-c4cccnc4)cc23)c1	cell-free assay, competition with immobilised ligand	1 µM	100%
C[C@@H](c1ccc(-n2cnc3c(N)ncnc32)cc1)N1CCc2nn(C)c(Cc3ccccc3)c2C1=O	binding, competition with immobilised ligand	0.1 µM	39%
CC1CCCN1c1nccc(-c2cnn3ncccc23)n1 (stereo not shown)	binding	1 µM	96%
O=C(c1ccc(Nc2ncc(Cl)c(-c3cc4ccccc4s3)n2)cc1)N1CCC(N2CCCC2)CC1	binding, competition with immobilised ligand	1 µM	42%
CNCc1ccccc1-c1csc([C@@H](C)Nc2nc(C)nc3cc(OC)c(OC)cc23)c1	cell-free assay, competition with immobilised ligand	1 µM	78%
FC(F)(F)Oc1cccc(-c2cnc3ccc(-c4ccncc4)nn23)c1	cell-free assay, competition with immobilised ligand	5 µM	93%
O=C(NCCCN1CCOCC1)c1ccc(Nc2ncc(Cl)c(-c3ccc(Cl)s3)n2)cc1	binding, competition with immobilised ligand	1 µM	42%
CSc1cccnc1N1CCN(Cc2nc3ccccc3[nH]2)CC1	cell-free assay, competition with immobilised ligand	1 µM	99%
CN(CCCC(F)(F)F)c1nccc(-c2cnn3ncccc23)n1	binding	1 µM	96%
O=c1nc(-c2ccccn2)sc2ccccc12	binding, competition with immobilised ligand	1 µM	85%
COc1cnc(Nc2cccc(S(N)(=O)=O)c2)nc1N1CCN(c2ccccc2)CC1	binding, competition with immobilised ligand	1 µM	100%
C[C@@H]1CN(c2cc(-c3n[nH]c4ccc(OC5(C)CC5)cc34)ncn2)C[C@H](C)O1	cell-free assay, competition with immobilised ligand	0.1 µM	100%
CCN1CCN(Cc2ccc(C(=O)Nc3ccc(C)c(Oc4ccc5c(c4)CC(=O)N5)c3)cc2C(F)(F)F)CC1	binding, competition with immobilised ligand	1 µM	100%
F[C@@H]1CCN(c2nccc(-c3cnn4ncccc34)n2)C1	binding	1 µM	100%
O=C(NCCCN1CCOCC1)c1ccc(Nc2nccc(-c3cc4ccccc4s3)n2)cc1	binding, competition with immobilised ligand	1 µM	84%
C[C@H]1CCN(c2nccc(-c3cnn4ncccc34)n2)C1	binding	1 µM	97%
Cn1cc(Cl)c2c(Oc3c(F)cc(Nc4cc(Cl)nc(N)n4)cc3F)ccnc21	cell-free assay, competition with immobilised ligand	0.1 µM	100%
N[C@@H]1CCN(c2nccc(-c3cnn4ncccc34)n2)C1	binding	1 µM	100%
C=CC(=O)N1CCC(C(=O)NCC(=O)N2CCN(c3nc(-c4cnc(N)nc4C(F)F)nc(N4CCOCC4)n3)CC2)CC1	binding, competition with immobilised ligand	1 µM	100%
c1cnn2ncc(-c3ccnc(N4CCC45COC5)n3)c2c1	binding	1 µM	99%
O=C(NCC1CCOCC1)c1n[nH]cc1NC(=O)c1c(F)cccc1F	binding, competition with immobilised ligand	1 µM	83%
